Measurements as given in ChEMBL document CHEMBL1147679, “Differential inhibition of group IVA and group VIA phospholipases A2 by 2-oxoamides” (2006).
Active and inactive are the calls of the source. The calls are words filed in the database; no cut-off is given here.

Tests used:
[1] = molecular target: T1, Cytosolic phospholipase A2 (Homo sapiens) (UniProt P47712); assay: Inhibition of group 4A cPLA2 at 0.01 mole fraction
T1 sequence (whole entry): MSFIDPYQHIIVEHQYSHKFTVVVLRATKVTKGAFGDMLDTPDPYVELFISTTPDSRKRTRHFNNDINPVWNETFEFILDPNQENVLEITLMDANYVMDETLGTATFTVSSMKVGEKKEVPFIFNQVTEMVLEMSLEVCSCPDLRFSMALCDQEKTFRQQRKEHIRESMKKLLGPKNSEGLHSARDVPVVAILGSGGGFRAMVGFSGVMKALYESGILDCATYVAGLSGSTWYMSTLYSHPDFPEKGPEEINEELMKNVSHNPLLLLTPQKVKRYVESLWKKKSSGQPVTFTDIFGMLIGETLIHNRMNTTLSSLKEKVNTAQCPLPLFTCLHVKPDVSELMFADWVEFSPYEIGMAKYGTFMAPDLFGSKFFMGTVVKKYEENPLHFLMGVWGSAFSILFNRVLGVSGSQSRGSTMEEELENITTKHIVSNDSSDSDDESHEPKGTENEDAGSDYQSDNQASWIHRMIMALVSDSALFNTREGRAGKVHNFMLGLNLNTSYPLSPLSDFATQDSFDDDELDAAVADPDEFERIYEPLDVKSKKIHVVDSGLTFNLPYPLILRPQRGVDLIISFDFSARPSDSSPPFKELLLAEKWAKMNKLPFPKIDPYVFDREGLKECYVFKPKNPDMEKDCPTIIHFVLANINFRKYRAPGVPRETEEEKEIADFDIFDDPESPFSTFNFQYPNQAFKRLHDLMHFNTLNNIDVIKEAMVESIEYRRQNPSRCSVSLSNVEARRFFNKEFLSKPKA

[2] = molecular target: T2, 85/88 kDa calcium-independent phospholipase A2 (Homo sapiens) (UniProt O60733); assay: Inhibition of group 6A iPLA2 at 0.02 mole fraction
T2 sequence (whole entry): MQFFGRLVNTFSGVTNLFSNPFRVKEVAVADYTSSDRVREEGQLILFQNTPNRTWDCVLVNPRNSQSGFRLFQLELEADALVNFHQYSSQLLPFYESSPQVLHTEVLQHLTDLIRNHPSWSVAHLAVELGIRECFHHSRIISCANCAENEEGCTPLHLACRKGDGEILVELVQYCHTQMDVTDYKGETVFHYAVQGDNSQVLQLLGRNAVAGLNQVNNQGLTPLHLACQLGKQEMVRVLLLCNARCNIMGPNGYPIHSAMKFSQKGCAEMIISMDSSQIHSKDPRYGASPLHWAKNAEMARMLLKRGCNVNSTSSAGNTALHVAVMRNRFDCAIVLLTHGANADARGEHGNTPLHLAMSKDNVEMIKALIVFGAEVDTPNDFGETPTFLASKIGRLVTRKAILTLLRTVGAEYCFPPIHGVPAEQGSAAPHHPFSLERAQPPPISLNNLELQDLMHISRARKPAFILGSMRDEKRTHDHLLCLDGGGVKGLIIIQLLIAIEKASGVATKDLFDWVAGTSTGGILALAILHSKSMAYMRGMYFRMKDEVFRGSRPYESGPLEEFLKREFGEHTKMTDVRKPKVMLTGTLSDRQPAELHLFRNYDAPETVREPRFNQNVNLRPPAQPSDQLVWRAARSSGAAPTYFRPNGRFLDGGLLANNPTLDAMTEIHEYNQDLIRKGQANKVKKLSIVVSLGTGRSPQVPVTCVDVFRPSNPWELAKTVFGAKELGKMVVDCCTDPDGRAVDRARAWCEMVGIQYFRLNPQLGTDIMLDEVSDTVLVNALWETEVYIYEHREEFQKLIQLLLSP

[3] = molecular target: T1, Cytosolic phospholipase A2 (Homo sapiens); assay: Inhibition of group 4A cPLA2 at 0.091 mole fraction
Summary of the method: (§1)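 Native human GIVA cPLA2 (10 ng) was assayed in 100 mM HEPES pH 7.5 with 80 µM CaCl2, 0.1 mg/mL fatty-acid-free BSA and 2 mM DTT. Substrate was 97 µM 1-palmitoyl-2-[14C]-arachidonoyl PC with 3 µM PIP2 and 400 µM Triton X-100 micelles, plus 1% DMSO. Runs were 30 min at 40 °C, read by modified Dole assay. Potency is XI(50) in surface mole fraction; highest dose 0.091 mole fraction.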

[4] = molecular target: T2, 85/88 kDa calcium-independent phospholipase A2 (Homo sapiens); assay: Inhibition of group 6A iPLA2 at 0.091 mole fraction
Summary of the method: (§2)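 Recombinant human GVIA-2 iPLA2 (His-tagged) was expressed in Sf9 cells by baculovirus and purified on Ni-NTA. Enzyme (190 ng) acted on mixed micelles of 100 µM DPPC with [14C]-palmitoyl PC tracer and 400 µM Triton X-100, in HEPES pH 7.5 with EDTA, DTT and ATP and 1% DMSO. Runs were 30 min at 40 °C, read by modified Dole assay. XI(50) (mole fraction) came from a logarithmic or linear fit; highest dose 0.091 mole fraction.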

[5] = molecular target: T2, 85/88 kDa calcium-independent phospholipase A2 (Homo sapiens); assay: Inhibition of group 6A iPLA2; summary of the method: as §2
[6] = molecular target: T1, Cytosolic phospholipase A2 (Homo sapiens); assay: Inhibition of group 4A cPLA2; summary of the method: as §1
RAW264.7 = assay: Inhibition of LPS-stimulated prostaglandin PGE2 production in mouse RAW 264.7 macrophage-like cell line; assay type: functional
Summary of the method: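 RAW 264.7 cells in DMEM/10% FCS were plated at 5×10^5 per well, allowed to adhere 24 h, then held serum-free 18 h. Inhibitors, in DMSO (<0.5% v/v) diluted into serum-free medium, were added 30 min before 100 ng/mL E. coli 0111:B4 LPS for 24 h. Medium PGE2 was quantified by LC-MS (negative ESI, MRM) against a deuterated PGE2 internal standard.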

SMILES	inhibition [3]	inhibition [4]	XI50 (mole fraction) [6]	also measured
CCCCCCCCCCCCCCC(=O)C(=O)NCCCCCC				inhibition [1]: 0%; inhibition [2]: 25%
COC(=O)CCCNC(=O)C(=O)CCCCc1ccccc1	0%	0%		
COC(=O)CCCNC(=O)C(=O)CCCc1ccccc1	0%	0%		
O=C(O)CCCNC(=O)C(=O)CCCCc1ccccc1	0%	0%		
CCCCCCCCCCCCCCCCNC(=O)C(=O)CC				inhibition [1]: 0%; inhibition [2]: 25%
O=C(O)CCCNC(=O)C(=O)CCCc1ccccc1	0%	0%		
NC(=O)C(=O)CCCCc1ccccc1	0%	0%		
CCCCCCCCCCCCCC(=O)C(N)=O				inhibition [1]: 0%; inhibition [2]: 0%

Now from value to molecule, other results behind:

inhibition [3]	inhibition [4]	XI50 (mole fraction) [6]	SMILES	also measured
		0.012	CCCCCCCC/C=C\CCCCCCCC(=O)C(=O)NCCCC(=O)OC	XI50 (mole fraction) [5]: 0.067; Inhibition (RAW264.7): 40%
	0%	0.017	CCCCCCCCCCCCCCC(=O)C(=O)NCCCC(=O)O	
	0%	0.003	CCCCCCCCCCCCCCC(=O)C(=O)N[C@H](/C=C/C(=O)O)CCCC	
0%	25%		CCCCCCCCCCCCCCC(=O)C(=O)NCCCC(=O)OC	inhibition (RAW264.7): inactive
	0%	0.011	CCCCCCCC/C=C\CCCCCCCC(=O)C(=O)NCCCC(=O)O	
		0.018	CCCCCCCCCCCCCCC(=O)C(=O)N[C@@H](/C=C/C(=O)OC)CCCC	XI50 (mole fraction) [5]: 0.032; Inhibition (RAW264.7): 40%
